Screening results as filed in PubChem.
Shown are actives, neighbours in structure and some others; about 2.1% of the full set was active somewhere.
MT stabilizer – microtubule stabilization, imaging screen | 200,000 tested, 0.83% active | HeLa tubulin immunostaining HCS, 24 h; share of cells brighter than vehicle mean+2SD | AID 2205 | % tubulin-high responders, % at 10 µM;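 active = plate Z-score above 3 for both tubulin-high and condensed-nucleus cell shares, with cell loss under 80%, at 10 µM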;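 also: anti alpha tubulin signal scored within the nucleus-defined area of each cell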
IEC-6 tox – kills IEC-6 intestinal cells in KLF5 counter-screen; IEC-6 cytotoxicity, luminescence viability; inhibition, % at 5 µM; 290,000 tested, 0.78% active; AID 1825;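 also: 0% = plate median of test compound wells and 100% = cytotoxic reference compound wells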
Ba/F3 V617F tox – lowers viability of Ba/F3 cells expressing EpoR and JAK2V617F; ATP luminescence; inhibition, % at 5.6 µM; 220,000 tested, 1.1% active;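 active = inhibition above the campaign mean plus 3 SD over all tested compounds, cut at about 24% in these data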;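 also: cytokine-independent growth of Ba/F3 cells driven by EpoR plus mutant JAK2; 0% = DMSO-treated cells and 100% = JAK inhibitor I control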
BaF3 parental – parental Ba/F3 viability inhibition as JAK2V617F counter-screen | inhibition, % at 5.6 µM | 220,000 tested, 1.1% active | AID 1486 | CellTiter-Glo ATP luminescence;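 active = inhibition above a per-campaign cutoff, the mean inhibition of all tested compounds plus 3 SD, cut at about 27% in these data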;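 also: 0% = DMSO wells and 100% = JAK Inhibitor I control wells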
bCat nuc transl – modulators of beta-catenin nuclear translocation. HeLa beta-catenin nuclear translocation, immunofluorescence imaging. nuclear translocation activity, % at 5 µM. 190,000 tested, 0.3% active;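 active = nuclear translocation activity above 50% at 5 µM, with a well cell count of 50 or more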;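 also: per-cell ratio of nuclear to cytoplasmic median beta-catenin stain intensity; plate controls were DMSO negative control for no effect and GSK-3 inhibitor IX positive control for full effect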
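Test system: human HeLa cells, endogenous beta-catenin. Times: 24 h compound exposure, 37°C. Measured by: beta-catenin immunofluorescence imaging with DAPI.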
KLF5 inhibitor – kruppel-like factor 5 inhibition. inhibition, % at 5 µM. 290,000 tested, 0.23% active. AID 1700. DLD-1 KLF5 promoter-luciferase reporter, luminescence;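 active = inhibition above a per-plate limit of that plate's mean compound inhibition plus 3 SD, cut at about 60% in these data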;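 also: 0% = DMSO wells and 100% = LY294002 at 200 µM; higher means less KLF5 promoter-driven luciferase light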
IEC-6 tox confirm – confirmation of cytotoxic compounds in rat IEC-6 intestinal epithelial cells. 1,900 tested, 63% active. shares compounds with IEC-6 tox. inhibition, % at 5 µM. IEC-6 rat intestinal epithelial viability, luminescence;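 also: 0% = vehicle and 100% = reference cytotoxic drug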
An asterisk follows results filed as active; nt = no result given. Rule as the data show it, unless noted: active = inhibition above about 22%; inactive = the rest.

SMILES | MT stabilizer | IEC-6 tox | Ba/F3 V617F tox | BaF3 parental | bCat nuc transl | KLF5 inhibitor | IEC-6 tox confirm
O=c1[nH]c(/C=C/c2ccccc2Cl)nc2ccccc12 | nt | 39.4* | nt | nt | nt | -49.9 | 24.3*
COc1ccccc1N1CCN(c2ccc3ccccc3n2)CC1 | nt | 6.2 | nt | nt | nt | -51.5 | nt
O=C(CN1C(=O)C2CCCCC2C1=O)Nc1nc(-c2ccccn2)cs1 (configuration not stated) | 1.5 | 40.8* | 4.7 | 1.1 | -2.7 | 25.0 | 13.5
CCN1CCN(c2cc(C)c3cc(NC(=O)c4ccncc4)ccc3n2)CC1 | 1.9 | nt | nt | nt | 0.7 | nt | nt
O=C(O)CSc1cc(NS(=O)(=O)c2ccc(Cl)cc2)c2ccccc2c1O | nt | 57.2* | nt | nt | nt | -41.8 | -2.8
COc1cccc(C(=O)N2N=C(c3ccccn3)CC2(O)C(F)(F)F)c1 (configuration not stated) | nt | 24.5* | -0.9 | -0.8 | -1.0 | -15.6 | 11.5
O=c1c(Cl)c(Cl)cnn1-c1ccccc1 | 3.8 | 94.8* | -1.1 | -7.9 | 7.5 | 10.0 | 30.8*
Oc1ccc(Nc2nc(-c3ccccc3)nc3ccccc23)cc1 | nt | 0.1 | nt | nt | nt | -26.1 | nt
COc1ccc2c(c1)C(=O)C(=O)N2CC1COc2ccccc2O1 (configuration not stated) | nt | 82.8* | nt | nt | nt | 11.5 | 8.8
Cc1ccnc(Nc2nc(-c3ccc(O)c(O)c3)cs2)c1 | nt | 36.5* | nt | nt | nt | -85.7 | 18.5
COc1ccc(/C=N/Nc2cc(C)nc(-n3nc(C)cc3C)n2)cc1 | 4.5 | 5.6 | 1.0 | 4.8 | -1.6 | 4.3 | nt
Cc1nc(Nc2ccccc2)sc1C(=O)c1ccccc1 | nt | -4.3 | -3.4 | -2.6 | -3.3 | -66.5 | nt
Cc1cc(C)c(OCCCCCn2ccnc2)c(C)c1 | nt | 3.5 | nt | nt | nt | -1.3 | nt
O=C(Cc1ccc(-n2cccc2)cc1)NCc1cccs1 | 29.3* | 72.6* | 82.5* | 78.6* | 165.1* | 42.6 | 58.8*
COC(=O)c1cn(NC(=O)c2ccccc2[N+](=O)[O-])c(=O)c2ccccc12 | 1.9 | -0.6 | 1.7 | 2.6 | 2.2 | -6.3 | nt
O=C(Nc1ccc(Oc2ccccc2)nc1)C1CCCCN1Cc1ccco1 (configuration not stated) | nt | 59.8* | nt | nt | nt | 50.2 | 38.6*
COCCNC(=O)CNC(c1ccccc1)c1ccccc1 | 2.1 | -8.3 | 2.3 | 6.3 | 1.2 | -12.6 | nt
Cc1ccc(NC(=O)C2CCN(S(=O)(=O)c3ccc(N4CCCC4=O)cc3)CC2)cc1Cl | nt | 27.3* | nt | nt | nt | -42.4 | 13.3
FC(F)(F)c1cc(Cl)c2nnc(C(F)(F)Cl)n2c1 | 6.3 | -5.4 | -0.7 | -1.4 | -0.8 | 2.1 | nt
CC1CN(C(=O)CCC(=O)NCCCN2CCN(Cc3ccccc3)CC2)c2cc(Cl)ccc2O1 (configuration not stated) | nt | 4.6 | nt | nt | nt | 7.4 | nt
CC(C)CC(OC(=O)c1ccc(Cl)nc1)C(=O)NC1CCCC1 (configuration not stated) | nt | 5.9 | nt | nt | nt | -14.2 | nt
Cc1noc(C)c1COc1cccc(C(=O)OCC(=O)N2CC(=O)Nc3ccccc32)c1 | 38.8* | 79.0* | 4.1 | 2.7 | 0.2 | 17.2 | 43.2*
CCn1ncc(C2=NOC(C(=O)NCc3ccccc3)C2)c1C (configuration not stated) | 31.1* | 66.0* | 80.4* | 77.6* | 64.4* | 51.9 | 57.2*
Cc1ccc(-c2nc3ccccc3[nH]2)cc1NC(=O)c1ccc2c(c1)OCO2 | 3.3 | 1.3 | 2.7 | 5.8 | 4.1 | -16.1 | nt
Cn1c(=O)c2c(nc(NCc3cccnc3)n2Cc2cccc(C(F)(F)F)c2)n(C)c1=O | 5.5 | 25.2* | 52.6* | 53.4* | 1.9 | 9.2 | 24.8*
SMILES | MT stabilizer | IEC-6 tox | Ba/F3 V617F tox | BaF3 parental | bCat nuc transl | KLF5 inhibitor | IEC-6 tox confirm
Cc1ccccc1OCCOC(=O)c1c(-c2ccccc2)noc1C | nt | 53.5* | nt | nt | nt | 38.4 | 27.6*
CN(Cc1nccn1C)C(=O)CC1C(=O)NCCN1CC(c1ccccc1)c1ccccc1 (configuration not stated) | 2.1 | 0.9 | -0.9 | 7.2 | 0.0 | -9.1 | nt
CCOc1ccc(NS(=O)(=O)c2ccc(-c3cnc(C4CC4)o3)cc2)cc1 | nt | 17.5 | nt | nt | nt | -9.0 | nt
COc1ccc(N2CCN(C(=O)c3cc4c(C)nc5ccccc5c4o3)CC2)cc1 | nt | 1.5 | nt | nt | nt | -13.1 | nt
Clc1ccc2c(c1)[C@H]1OCC[C@H]1[C@@H](c1ccco1)N2 | 4.2 | 3.1 | 4.1 | 1.1 | -3.6 | -3.7 | nt
Fc1ccccc1-c1nc(NCCCN2CCOCC2)c2ccccc2n1 | 3.3 | -1.0 | -1.1 | 0.3 | -3.5 | -4.1 | nt
CCCN(CCC)S(=O)(=O)c1cc(Br)cc2c1N(C(=O)CC)CC2 | nt | nt | nt | nt | -1.4 | nt | nt
CC(=O)c1cccc(NS(=O)(=O)c2ccc(-c3cnc(C4CC4)o3)cc2)c1 | nt | 37.5* | nt | nt | nt | 21.8 | 37.6*
Cn1cccc1/C=C1\SC(=Nc2ccccc2)NC1=O | nt | 68.2* | 76.3* | 71.7* | 85.6* | 39.1 | 57.2*
COc1c(F)c(F)c(C(=O)Nc2ccc(-c3nc4ccccc4[nH]3)cc2)c(F)c1F | 3.4 | 26.6* | 2.7 | -0.3 | -4.8 | -28.0 | 5.3
C[n+]1c(/C=C/c2ccc(O)cc2)ccc2ccccc21 | nt | 4.6 | nt | nt | nt | -37.6 | nt
Cc1ccc(/C=N/NC(=O)c2n[nH]c3c2CCCC3)cc1 | nt | 88.0* | 93.1* | 93.0* | 57.9* | 60.1 | 82.7*
COc1cccc2c1OC1(C)CC2NC(=O)N1c1cccc(C(=O)N2CCN(c3ccccc3)CC2)c1 (configuration not stated) | 2.7 | -4.9 | -0.1 | 3.0 | -0.6 | -16.2 | nt
CN(CC1CCCO1)S(=O)(=O)c1ccc(C(=O)Nc2nc(-c3ccccn3)cs2)cc1 (configuration not stated) | 6.7 | 57.4* | 70.0* | 61.0* | -1.1 | 56.5 | 52.0*
CCn1c2ccccc2c2cc(NC(=O)c3ccc(Br)o3)ccc21 | 1.8 | 3.8 | -4.8 | -0.1 | nt | 9.5 | nt
O=C(CCn1cnnn1)N1CCCC(Nc2ccc(F)cc2)C1 (configuration not stated) | nt | 2.8 | nt | nt | nt | -28.4 | nt
COc1ccc(C(=O)CSc2nnc(CN3CCCC3)n2-c2ccc(F)cc2)c(OC)c1 | 1.8 | -0.7 | 3.6 | 3.3 | 1.2 | -1.9 | nt
Cc1csc2ncnc(NC3CCN(Cc4ccccc4)CC3)c12 | nt | 22.9* | 54.9* | 60.7* | 1.1 | -25.6 | 14.1
Cc1ccc(CC(=O)O/N=C(\N)c2ccncc2)cc1 | nt | 3.0 | nt | nt | nt | -50.1 | nt
CCCSc1nnc(Sc2nnnn2-c2ccccc2)s1 | 8.8 | 42.4* | 82.0* | 94.8* | -7.7 | -40.3 | 26.2*
CN(C)c1ccc(/C=N/NC(=O)c2ccc(Cl)cc2)cc1 | 1.2 | -7.2 | -1.1 | 6.5 | nt | -26.4 | nt
CCOC(=O)c1cnc2c(C)cccc2c1Nc1cccc(C(=O)O)c1 | nt | -2.5 | 0.1 | 0.5 | -1.3 | 10.7 | nt
